Results published in ChEMBL document CHEMBL2311321, “Alkaloid constituents from flower buds and leaves of sacred lotus (Nelumbo nucifera, Nymphaeaceae) with melanogenesis inhibitory activity in B16 melanoma cells” (Bioorg Med Chem, 2013).

Experiments:
[1] = Cytotoxicity against mouse B16-4A5 cells assessed as cell viability at 100 uM after 70 hrs by WST-8 assay
[2] = Inhibition of melanogenesis in mouse B16-4A5 cells after 72 hrs by spectrophotometry; type: functional, cell-based
[3] = Inhibition of melanogenesis in mouse B16-4A5 cells at 100 uM after 72 hrs by spectrophotometry; type: functional; conditions: B16-4A5, 72 h
[4] = Inhibition of melanogenesis in mouse B16-4A5 cells at 30 uM after 72 hrs by spectrophotometry; type: functional; conditions: B16-4A5, 72 h
[5] = Inhibition of melanogenesis in mouse B16-4A5 cells at 10 uM after 72 hrs by spectrophotometry; type: functional; conditions: B16-4A5, 72 h
[6] = Inhibition of melanogenesis in mouse B16-4A5 cells at 3 uM after 72 hrs by spectrophotometry; type: functional; conditions: B16-4A5, 72 h
[7] = Inhibition of melanogenesis in mouse B16-4A5 cells at 1 uM after 72 hrs by spectrophotometry; type: functional; conditions: B16-4A5, 72 h
[8] = biological target: T1, Tyrosinase (Agaricus bisporus) (UniProt O42713); assay: Inhibition of mushroom tyrosinase at 100 uM
T1 sequence (whole entry): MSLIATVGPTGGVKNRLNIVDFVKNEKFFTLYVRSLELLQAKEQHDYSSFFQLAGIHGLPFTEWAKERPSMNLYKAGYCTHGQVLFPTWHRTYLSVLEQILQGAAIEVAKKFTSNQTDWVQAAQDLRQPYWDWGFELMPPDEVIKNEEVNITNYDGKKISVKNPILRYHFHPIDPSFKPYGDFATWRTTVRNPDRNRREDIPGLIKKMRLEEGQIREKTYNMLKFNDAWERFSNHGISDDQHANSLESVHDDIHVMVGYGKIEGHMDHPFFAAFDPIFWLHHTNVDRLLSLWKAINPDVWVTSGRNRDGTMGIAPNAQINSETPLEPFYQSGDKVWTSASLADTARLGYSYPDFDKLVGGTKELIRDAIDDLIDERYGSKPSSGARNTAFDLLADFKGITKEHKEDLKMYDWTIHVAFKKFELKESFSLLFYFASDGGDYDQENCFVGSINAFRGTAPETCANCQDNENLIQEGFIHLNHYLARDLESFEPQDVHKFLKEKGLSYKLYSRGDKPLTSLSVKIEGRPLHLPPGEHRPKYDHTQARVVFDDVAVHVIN
In short: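 Enzyme mix: 70 µL L-DOPA (2.5 mM in phosphate buffer) as substrate plus 20 µL test solution (DMSO, final 0.1%). Reaction started with 120 µL mushroom tyrosinase (80.5 units/mL), run 5 min at 25 °C. Dopaquinone measured by absorbance at 405 nm (reference 655 nm). Inhibition % = (A−B)/A × 100 versus vehicle.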

[9] = Antimelanogenic activity in mouse B16-4A5 cells assessed as inhibition of TRP2 mRNA expression at 30 uM after 72 hrs by RT-PCR analysis relative to beta-actin mRNA; type: functional
In short: (§1)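 B16 melanoma 4A5 cells seeded at 1.0 × 10^5 cells/well in 6-well plates, cultured 24 h, then exposed to test compound plus theophylline 1 mM for 72 h. Total RNA extracted; cDNA from 1 µg RNA; SYBR Green real-time PCR (95 °C 2 min; 40 cycles 95/58/72 °C, 30 s each) with gene-specific primers; relative quantification normalized to β-actin mRNA.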

[10] = Antimelanogenic activity in mouse B16-4A5 cells assessed as inhibition of TRP2 mRNA expression at 10 uM after 72 hrs by RT-PCR analysis relative to beta-actin mRNA; type: functional; in short: as §1
[11] = Antimelanogenic activity in mouse B16-4A5 cells assessed as inhibition of TRP2 mRNA expression at 3 uM after 72 hrs by RT-PCR analysis relative to beta-actin mRNA; type: functional; in short: as §1
[12] = Antimelanogenic activity in mouse B16-4A5 cells assessed as inhibition of TRP1 mRNA expression at 30 uM after 72 hrs by RT-PCR analysis relative to beta-actin mRNA; type: functional; in short: as §1
[13] = Antimelanogenic activity in mouse B16-4A5 cells assessed as inhibition of TRP1 mRNA expression at 10 uM after 72 hrs by RT-PCR analysis relative to beta-actin mRNA; type: functional; in short: as §1
[14] = Antimelanogenic activity in mouse B16-4A5 cells assessed as inhibition of TRP1 mRNA expression at 3 uM after 72 hrs by RT-PCR analysis relative to beta-actin mRNA; type: functional; in short: as §1
[15] = Antimelanogenic activity in mouse B16-4A5 cells assessed as inhibition of tyrosinase mRNA expression at 30 uM after 72 hrs by RT-PCR analysis relative to beta-actin mRNA; type: functional; in short: as §1
[16] = Antimelanogenic activity in mouse B16-4A5 cells assessed as inhibition of tyrosinase mRNA expression at 10 uM after 72 hrs by RT-PCR analysis relative to beta-actin mRNA; type: functional; in short: as §1
[17] = Antimelanogenic activity in mouse B16-4A5 cells assessed as inhibition of tyrosinase mRNA expression at 3 uM after 72 hrs by RT-PCR analysis relative to beta-actin mRNA; type: functional; in short: as §1

| SMILES | viability at 70 h, 100 µM [1] [%] | IC50 [2] [µM] | inhibition at 100 µM [3] [%] | inhibition at 30 µM [4] [%] | inhibition at 10 µM [5] [%] | inhibition at 3 µM [6] [%] | inhibition at 1 µM [7] [%] | inhibition [8] [%] | fold change (FC) [9] | fold change (FC) [10] | fold change (FC) [11] | fold change (FC) [12] | fold change (FC) [13] | fold change (FC) [14] | fold change (FC) [15] | fold change (FC) [16] | fold change (FC) [17] |
| --- | --- | --- | --- | --- | --- | --- | --- | --- | --- | --- | --- | --- | --- | --- | --- | --- | --- |
| COc1cc2c3c(c1OC)C1(C=CC(=O)C=C1)C[C@H]3N(C)CC2 [PRONUCIFERINE] | 82 | 47.9 | 66.4 | 40.3 | 18.3 | 16.8 | 4 | – | – | – | – | – | – | – | – | – | – |
| COc1cc2c3c(c1OC)-c1ccccc1C[C@H]3N(C)CC2 [NUCIFERINE] | 46 | 15.8 | 89.3 | 72.3 | 32.1 | 16.5 | 11.5 | < 3 | 0.65 | 0.71 | 1.11 | 0.36 | 0.74 | 0.76 | 0.38 | 0.64 | 0.61 |
| COc1cc2c3c(c1)-c1ccccc1CC3N(C)CC2 (configuration not stated) | – | 2 | – | 82.5 | 76 | 54.7 | 39.1 | – | – | – | – | – | – | – | – | – | – |
| COc1cc2c(cc1OC)C(Cc1ccc(O)cc1)N(C)CC2 (racemic) | 82 | 25.6 | 80.3 | 50.4 | 34 | 18.2 | 7.5 | – | – | – | – | – | – | – | – | – | – |
| COc1cc2c3c(c1OC)-c1ccccc1C[C@H]3NCC2 | 82 | 62.9 | 91.9 | 17.6 | 12.1 | 16.2 | 5.8 | – | – | – | – | – | – | – | – | – | – |
| COc1c(O)cc2c3c1-c1ccccc1C[C@H]3NCC2 [ASIMILOBINE] | 46 | – | – | – | – | – | – | – | – | – | – | – | – | – | – | – | – |
| COc1cc2c3c(c1OC)-c1ccccc1C[C@H]3[N+](C)([O-])CC2 (some centres not stated) | 82 | 43 | 88.4 | 33.7 | -0.1 | -3.2 | -4.8 | – | – | – | – | – | – | – | – | – | – |
| COc1cc2c3c(c1O)-c1ccccc1C[C@H]3N(C)CC2 | 39.7 | 19.3 | – | 65.9 | 27.3 | 11.1 | -2.6 | – | – | – | – | – | – | – | – | – | – |
| CN1CCc2ccccc2C1Cc1ccccc1 (configuration not stated) | 77 | 5 | 75.4 | 51.8 | 59.7 | 40.5 | 24.5 | – | – | – | – | – | – | – | – | – | – |
| COc1c(O)cc2c3c1-c1ccccc1C[C@H]3N(C)CC2 | 82 | 14.5 | 90.5 | 70.6 | 37.9 | 19.7 | 15.4 | < 3 | 0.88 | 0.96 | 1.1 | 0.49 | 0.72 | 0.79 | 0.53 | 0.76 | 0.65 |
| CN1CCc2ccccc2C1 | 82 | – | 15.9 | 16.5 | 9.4 | 9.7 | 10.6 | – | – | – | – | – | – | – | – | – | – |
| COc1c(O)cc2c3c(cc4ccccc4c13)N(C)CC2 | 46 | 13.3 | 78.7 | 87.4 | 37.6 | 13.2 | 10.9 | – | – | – | – | – | – | – | – | – | – |
| c1ccc2c(c1)CCNC2 [1,2,3,4-TETRAHYDROISOQUINOLINE] | 46 | – | 26.1 | 2.8 | -54.2 | -41.5 | -12.6 | – | – | – | – | – | – | – | – | – | – |
| COc1cc2ccnc3c2c(c1OC)-c1ccccc1C3=O [LYSICAMINE] | 22.5 | – | – | 65.3 | -1.5 | 8.7 | 4.8 | – | – | – | – | – | – | – | – | – | – |
| COc1cc2c3c(cc4ccccc4c3c1OC)N(C)CC2 [DEHYDRONUCIFERINE] | 77 | 85 | 78.4 | 8 | 11.8 | 4.8 | 14.5 | – | – | – | – | – | – | – | – | – | – |
| OC[C@H]1O[C@@H](Oc2ccc(O)cc2)[C@H](O)[C@@H](O)[C@@H]1O [ARBUTIN] | – | 174 | 38.1 | 20.4 | 10.6 | – | – | – | – | – | – | – | – | – | – | – | – |
| COc1c(O)cc2c3c1-c1ccccc1C[C@@H]3NCC2 [ASIMILOBINE] | – | > 100 | 36.2 | 39.7 | 12.1 | -7.4 | 7.4 | – | – | – | – | – | – | – | – | – | – |
